Measurements taken from ChEMBL document CHEMBL4680103, “In Vitro and in Vivo Anti-Trypanosoma cruzi Activity of New Arylamine Mannich Base-Type Derivatives” (J Med Chem, 2016).
Activity calls are given as the source filed them. The calls are words filed in the database; no cut-off is given here.

Experiments:
Trypanosoma cruzi [1] = test: Antitrypanosomal activity against Trypanosoma cruzi SN3 trypomastigote froms infected in mouse blood incubated for 24 hrs by Neubauer chamber based assay; type: functional, organism-based
Method in brief: (§1)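 Mouse blood taken at peak parasitemia (day 7) was diluted with uninfected blood to 4×10^6 trypomastigotes/mL, then 1:2 in RPMI 1640. Drugs from DMSO stocks were added at 1, 10, 25, 50 and 100 µM and incubated 24 h at 4–8 °C. Parasites were counted in a Neubauer chamber in triplicate. IC50 was calculated versus control.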

Trypanosoma cruzi [2] = test: Antitrypanosomal activity against Trypanosoma cruzi Tulahuen epimastigote forms incubated for 72 hrs by hemocytometry; type: functional, organism-based
Method in brief: (§2)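 Epimastigotes grown in MTL medium with 10% inactivated FBS at 28 °C. Compounds were dissolved in DMSO (0.01% v/v) and added at 0.1–100 µM for 72 h. Parasites were counted in a Neubauer chamber. IC50 (50% growth inhibition) was derived by linear regression of Kc values. Values are averages of four determinations.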

Trypanosoma cruzi [3] = test: Antitrypanosomal activity against Trypanosoma cruzi Tulahuen amastigote forms infected in African green monkey Vero cells incubated for 72 hrs by Giemsa staining based micrscopy; type: functional, organism-based
Method in brief: (§3)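 Vero cells (RPMI, 10% inactivated FBS, 37 °C, 5% CO2) were seeded at 1×10^4/well on coverslips and cultured 2 days. They were infected 24 h with metacyclic forms at 10:1. After washing off free parasites, drugs were added at 0.1–100 µM for 72 h. Slides were methanol-fixed and Giemsa-stained; amastigotes were counted in 200 host cells versus untreated. IC50 was calculated.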

Trypanosoma cruzi [4] = test: Antitrypanosomal activity against Trypanosoma cruzi Arequipa trypomastigote froms infected in mouse blood incubated for 24 hrs by Neubauer chamber based assay; type: functional, organism-based; method in brief: as §1
Trypanosoma cruzi [5] = test: Antitrypanosomal activity against Trypanosoma cruzi SN3 amastigote forms infected in African green monkey Vero cells incubated for 72 hrs by Giemsa staining based micrscopy; type: functional, organism-based; method in brief: as §3
Trypanosoma cruzi [6] = test: Antitrypanosomal activity against Trypanosoma cruzi Arequipa amastigote forms infected in African green monkey Vero cells incubated for 72 hrs by Giemsa staining based micrscopy; type: functional, organism-based; method in brief: as §3
Trypanosoma cruzi [7] = test: Antitrypanosomal activity against Trypanosoma cruzi Arequipa epimastigote forms incubated for 72 hrs by hemocytometry; type: functional, organism-based; method in brief: as §2
Trypanosoma cruzi [8] = test: Antitrypanosomal activity against Trypanosoma cruzi Tulahuen trypomastigote froms infected in mouse blood incubated for 24 hrs by Neubauer chamber based assay; type: functional, organism-based; method in brief: as §1
Trypanosoma cruzi [9] = test: Antitrypanosomal activity against Trypanosoma cruzi SN3 epimastigote forms incubated for 72 hrs by hemocytometry; type: functional, organism-based; settings: SN3, 72 h; method in brief: as §2
Vero = test: Cytotoxicity in African green monkey Vero cells incubated for 72 hrs; type: cell-based; settings: Chlorocebus sabaeus
Trypanosoma cruzi [10] = test: Antitrypanosomal activity against Trypanosoma cruzi infected in African green monkey Vero cells assessed as reduction in number of amastigotes per infected cell measured up to 10 days by Giemsa staining based hemocytometry; type: functional; settings: time day <=10
Method in brief: (§4)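 Vero cells infected with metacyclic forms (10:1) were exposed to one concentration per compound immediately after infection for 12 h at 37 °C, 5% CO2. After washing, cultures were kept 10 days with fresh medium every 48 h. Every 48 h, % infected cells and amastigotes per infected cell (200 Giemsa-stained cells) and medium trypomastigotes (Neubauer) were scored. Means of three experiments.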

Trypanosoma cruzi [11] = test: Antitrypanosomal activity against Trypanosoma cruzi Arequipa trypomastigotes infected in BALB/c mouse assessed as reduction in splenomegaly by measuring weight percent of spleens […] at 100 mg/kg, po dosed on alternating days (7 to 15 days post infection) by PCR analysis (reference value: 1.603%); type: functional
Trypanosoma cruzi [12] = test: Antitrypanosomal activity against Trypanosoma cruzi infected in African green monkey Vero cells assessed as reduction in infection rate measured up to 10 days by Giemsa staining based hemocytometry; type: functional; settings: time day <=10; method in brief: as §4
Trypanosoma cruzi [13] = test: Antitrypanosomal activity against Trypanosoma cruzi Arequipa trypomastigotes infected in BALB/c mouse assessed as reduction in parasitemia measured during acute phase (days 0 to 40 post infection) at 50 to 100 mg/kg, po dosed on alternating days (7 to 15 days post infection); type: functional, organism-based; settings: dose 50-100 mg/kg
Method in brief: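 Female BALB/c mice (8–10 weeks, 25–30 g; groups of six) were infected i.p. with 5×10^5 Arequipa blood trypomastigotes. Dosing was oral, 50 or 100 mg/kg/day, on 5 alternating days (days 7–15 pi), alongside untreated and reference-drug groups. Parasitemia was counted in 5 µL mandibular-vein blood by Neubauer chamber through day 40 pi. Data are means ± SD of six mice.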

Trypanosoma cruzi [14] = test: Antitrypanosomal activity against Trypanosoma cruzi Arequipa trypomastigotes infected in BALB/c mouse assessed as reduction in mouse mortality measured during acute phase (days 0 to 40 post infection) at 50 to 100 mg/kg, po dosed on alternating days (7 to 15 days post infection); type: functional, organism-based; settings: dose 50-100 mg/kg
Trypanosoma cruzi [15] = test: Antitrypanosomal activity against Trypanosoma cruzi infected in African green monkey Vero cells assessed as reduction in number of trypomastigotes measured up to 10 days by Giemsa staining based hemocytometry; type: functional; settings: time day <=10; method in brief: as §4

Row | Compound | IC50 (Trypanosoma cruzi [1]) [µM] | IC50 (Trypanosoma cruzi [2]) [µM] | IC50 (Trypanosoma cruzi [3]) [µM] | IC50 (Trypanosoma cruzi [4]) [µM] | IC50 (Trypanosoma cruzi [5]) [µM] | IC50 (Trypanosoma cruzi [6]) [µM] | IC50 (Trypanosoma cruzi [7]) [µM] | IC50 (Trypanosoma cruzi [8]) [µM] | IC50 (Trypanosoma cruzi [9]) [µM] | IC50 (Vero) [µM] | inhibition (INH) (Trypanosoma cruzi [10]) [%] | Spleen weight percent (Trypanosoma cruzi [11]) [%] | inhibition (INH) (Trypanosoma cruzi [12]) [%] | Activity (Trypanosoma cruzi [13]) | Activity (Trypanosoma cruzi [14]) | inhibition (INH) (Trypanosoma cruzi [15]) [%]
1 | O=C(CCN1CCN(c2ccc(F)cc2)CC1)c1ccc2ccccc2c1 | 10.7 | 27.6 | 20.3 | 24.6 | 12.4 | 23.9 | 49 | 25.5 | 24.1 | 103 | – | – | – | – | – | –
2 | O=C(CCN1CCN(c2ccc([N+](=O)[O-])cc2)CC1)c1ccc2ccccc2c1 | 26.4 | 6.9 | 8.6 | 3.9 | 20.3 | 5.4 | 3.4 | 6.9 | 27.7 | 74.3 | – | – | – | – | – | –
3 | O=C(CCN1CCN(c2ccc([N+](=O)[O-])cc2)CC1)c1ccc2c(c1)OCO2 | 50.9 | 15.6 | 11.6 | 0.58 | 11.4 | 1.2 | 1.4 | 0.08 | 18.8 | 276 | – | – | – | – | – | –
4 | O=C(CCN1CCN(c2ccc(F)cc2)CC1)c1ccc2c(c1)OCO2 | 63.4 | 200 | 22.3 | 34.6 | 14.8 | 22.4 | 97 | 56.3 | 17.6 | 323 | – | – | – | – | – | –
5 | O=C(Cn1ccnc1[N+](=O)[O-])NCc1ccccc1 [BENZNIDAZOLE] | 6.2 | – | 21.7 | 12.6 | – | 23.7 | – | 12.8 | – | – | 30 | 0.837 | 22 | Active | Active | 20
6 | O=C(CCN1CCN(c2ccc(C(F)(F)F)cc2)CC1)c1ccc2ccccc2c1 | 36.5 | 4.2 | 20.5 | 8.3 | 8.3 | 2.6 | 1.23 | 6.6 | 15.3 | 30.1 | – | – | – | – | – | –
7 | COc1cc(Cl)ccc1N1CCN(CCC(=O)c2cc(C)sc2C)CC1 | 37.5 | 4.7 | 2 | 0.7 | 24.2 | 0.8 | 2.5 | 2.3 | 21.2 | 138 | – | – | – | – | – | –
8 | O=C(CCN1CCN(c2ccc(C(F)(F)F)cc2)CC1)c1ccc2c(c1)OCO2 | 14.2 | 21.8 | 17.6 | 21.8 | 13 | 27.9 | 50.6 | 23.7 | 17.8 | 48.7 | – | – | – | – | – | –

The next lines start with results.

Row | IC50 (Trypanosoma cruzi [1]) [µM] | IC50 (Trypanosoma cruzi [2]) [µM] | IC50 (Trypanosoma cruzi [3]) [µM] | IC50 (Trypanosoma cruzi [4]) [µM] | IC50 (Trypanosoma cruzi [5]) [µM] | IC50 (Trypanosoma cruzi [6]) [µM] | IC50 (Trypanosoma cruzi [7]) [µM] | IC50 (Trypanosoma cruzi [8]) [µM] | IC50 (Trypanosoma cruzi [9]) [µM] | Compound | IC50 (Vero) [µM] | inhibition (INH) (Trypanosoma cruzi [10]) [%] | Spleen weight percent (Trypanosoma cruzi [11]) [%] | inhibition (INH) (Trypanosoma cruzi [12]) [%] | Activity (Trypanosoma cruzi [13]) | Activity (Trypanosoma cruzi [14]) | inhibition (INH) (Trypanosoma cruzi [15]) [%]
9 | 86.3 | 28.9 | 20 | 39.5 | 32 | 22.6 | 86.7 | 27.3 | 53.9 | O=C(CCN1CCN(Cc2cccc(F)c2)CC1)c1csc2ccccc12 | 70.8 | – | – | – | – | – | –
10 | 4.1 | 48.1 | 8.8 | 43.3 | 16.3 | 19.8 | 36.6 | 52.4 | 39.4 | O=C(CCN1CCN(c2ccc([N+](=O)[O-])cc2)CC1)c1csc2ccc(F)cc12 | 554 | – | – | – | – | – | –
11 | 16.8 | 69.1 | 11.2 | 46.3 | 6.2 | 1.7 | 2.5 | 29.3 | 12.6 | O=C(CCN1CCN(c2ccc(Cl)cc2)CC1)c1ccc2c(c1)OCO2 | 0.3 | – | – | – | – | – | –
12 | 43.2 | 48.2 | 8.1 | 32.3 | 21.4 | 19.3 | 21.9 | 6.6 | 40.6 | O=C(CCN1CCN(c2ccc(C(F)(F)F)cc2)CC1)c1csc2ccccc12 | 237 | – | – | – | – | – | –
13 | 19.6 | 9.6 | 14.8 | 9.6 | 17.6 | 13.2 | 28.5 | 21.8 | 30.1 | O=C(CCN1CCN(c2ccc(Cl)cc2)CC1)c1csc2ccc(F)cc12 | 246 | – | – | – | – | – | –
14 | 20.8 | 30.1 | 21.7 | 43.3 | 18.7 | 31.7 | 29.7 | 32.3 | 42.5 | O=C(CCN1CCN(Cc2ccccc2)CC1)c1csc2ccccc12 | 130 | – | – | – | – | – | –
15 | 21.8 | 28 | 7.7 | 46.9 | 16.3 | 10 | 14.1 | 22.3 | 24.1 | O=C(CCN1CCN(c2ccc(Cl)cc2)CC1)c1ccsc1 | 65.8 | – | – | – | – | – | –
16 | 43.2 | 42.3 | 10.1 | 31.4 | 26.3 | 25.3 | 30.6 | 12.8 | 23.6 | O=C(CCN1CCN(c2ccc(Cl)cc2)CC1)c1csc2ccccc12 | 157 | – | – | – | – | – | –
